In ChEMBL document CHEMBL1139840, “Design and synthesis of glycoside inhibitors of glioma and melanoma growth” (2007):

How the values were obtained:
[1] = Antimitotic activity against human U373 cells by [3H]thymidine incorporation assay; format: functional, U-373MG ATCC; settings: U373 MG, read-out: ID50 (the source's name)
A-375 = test: Antimitotic activity against human A375 cells by [3H]thymidine incorporation assay; format: functional; settings: A-375, 24 h, read-out: ID50 (the source's name)
Method in brief: (§1)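 Cells seeded at 1 × 10⁴/well in DMEM with 10% FCS and left 6 h to attach, then serum-starved 36 h. Compounds added in DMEM with 1% FCS, in triplicate, for 24 h. A 6 h [³H]thymidine pulse (0.5 µCi/well) followed, then SDS lysis and scintillation counting. % inhibition was scaled between 10% FCS (high) and serum-free (low) controls. ID₅₀ came from sigmoidal fits of triplicate dose-response data.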

C6 = test: Antimitotic activity against rat C6 cells by [3H]thymidine incorporation assay; format: functional; settings: C6, 24 h, read-out: ID50 (the source's name); method in brief: as §1
[2] = Antimitotic activity against rat stromal cells by [3H]thymidine incorporation assay; format: functional; settings: read-out: ID50 (the source's name)

Structure (SMILES) | IC50 [1] [µM] | IC50 (A-375) [µM] | IC50 (C6) [µM] | IC50 [2] [µM]
CCCCC(=O)N[C@H]1[C@@H](OCCc2ccccc2)O[C@H](COCC(O)CO)[C@@H](O)[C@@H]1O (mixture of isomers) | > 50 | > 50 | > 50 | 
CCCCCCCCCCCCCCCCO[C@H]1O[C@H](CO)[C@@H](O)[C@H](O)[C@H]1NC(C)=O | > 50 | 29.3 | 13 | 
C=CCCC(=O)N[C@H]1[C@@H](OCCc2ccccc2)O[C@H](COS(=O)(=O)O)[C@@H](O)[C@@H]1O | > 50 | > 50 | > 50 | 
CCCCC(=O)N[C@H]1[C@@H](OCCc2ccccc2)O[C@H](COCC(CO)(CO)CO)[C@@H](O)[C@@H]1O | > 50 | > 50 | > 50 | 
CCCCCCCC/C=C\CCCCCCCC(=O)N[C@H]1[C@@H](OCCCCCCCC)O[C@H](CO)[C@@H](O)[C@@H]1O | 13.3 | 6 | 12 | 
C=CCCC(=O)N[C@H]1[C@@H](OCCCCCCCCCCCCCCCC)O[C@H](CO)[C@@H](O)[C@@H]1O | > 50 | > 50 | > 50 | 
CC(=O)N[C@H]1[C@@H](OCc2ccccc2)O[C@H](CO)[C@@H](O)[C@@H]1O | > 50 | > 50 | > 50 | 
CC(=O)N[C@H]1[C@@H](OCCc2ccccc2)O[C@H](CO)[C@@H](O)[C@@H]1O | > 50 | > 50 | > 50 | 
CCCCCCCCO[C@H]1O[C@H](CO)[C@@H](O)[C@H](O)[C@H]1NC(C)=O | > 50 | > 50 | > 50 | 
CCCCCCCC/C=C\CCCCCCCC(=O)N[C@H]1[C@@H](OCCCCCCCC)O[C@H](CO)[C@@H](O)[C@@H]1OS(=O)(=O)O | 15.6 | 16 | 5.4 | 
C=CCCC(=O)N[C@H]1[C@@H](OCCCCCCCCCCCCCCCC)O[C@H](CO)[C@@H](O)[C@@H]1OS(=O)(=O)O | 33 | 7.2 | 22.6 | 
CCCCCCCC/C=C\CCCCCCCC(=O)N[C@H]1[C@@H](OCCCCCCCC)O[C@H](COCC(CO)(CO)CO)[C@@H](O)[C@@H]1O | 20.6 | 13.3 | 11.9 | 
CCCCCCCCO[C@H]1O[C@H](CO)[C@@H](O)[C@H](O)[C@H]1NC(=O)c1ccccc1 | > 50 | > 50 | > 50 | 
CC(=O)N[C@H]1[C@@H](OCCCCc2ccccc2)O[C@H](CO)[C@@H](O)[C@@H]1O | > 50 | > 50 | > 50 | 
CCCCCCCCCCCCCCCCO[C@H]1O[C@H](COCC(CO)(CO)CO)[C@@H](O)[C@H](O)[C@H]1NC(=O)CCCC | 27.3 | 17 | 18.3 | 
C=CCCC(=O)N[C@H]1[C@@H](OCCc2ccccc2)O[C@H](CO)[C@@H](O)[C@@H]1OS(=O)(=O)O | > 50 | > 50 | > 50 | 
C=CCCC(=O)N[C@H]1[C@@H](OCCc2ccccc2)O[C@H](CO)[C@@H](O)[C@@H]1O | > 50 | > 50 | > 50 | 

The remaining lines, values ahead:

IC50 [1] [µM] | IC50 (A-375) [µM] | IC50 (C6) [µM] | IC50 [2] [µM] | Structure (SMILES)
3.3 | 9.3 | 2.6 |  | CCCCCCCCCCCCCCCCO[C@H]1O[C@H](COCC(O)CO)[C@@H](O)[C@H](O)[C@H]1NC(=O)CCCCCCCCCCCCCCC (mixture of isomers)
9.6 | 2.1 | 12.3 |  | CCCCCCCC/C=C\CCCCCCCCO[C@H]1O[C@H](CO)[C@@H](O)[C@H](OS(=O)(=O)O)[C@H]1NC(C)=O
5.6 | 3.4 |  |  | CCCCCCCCCCCCCCCCO[C@H]1O[C@H](COC[C@@H](O)CO)[C@@H](O)[C@H](O)[C@H]1NC(=O)CCCC
3.2 | 2.3 | 11 |  | CCCCCCCCCCCCCCCCO[C@H]1O[C@H](COCC(CO)(CO)COS(=O)(=O)O)[C@@H](O)[C@H](O)[C@H]1NC(=O)CCCC
4.9 | 2.2 |  |  | CCCCCCCCCCCCCCCCO[C@H]1O[C@H](COC[C@H](O)CO)[C@@H](O)[C@H](O)[C@H]1NC(=O)CCCC
6.7 | 9.3 | 8.6 |  | CCCCC(=O)N[C@H]1[C@@H](OCCc2ccccc2)O[C@H](COCC(CO)(CO)COS(=O)(=O)O)[C@@H](O)[C@@H]1O
13 | 0.6 | 13 | 40 | CCCCCCCC/C=C\CCCCCCCCO[C@H]1O[C@H](COS(=O)(=O)O)[C@@H](O)[C@H](O)[C@H]1NC(C)=O
4.6 | 3 |  |  | CCCCCCCCCCCCCCCCO[C@H]1O[C@H](COCC(O)CO)[C@@H](O)[C@H](O)[C@H]1NC(=O)CCCC (stereo not given in full)
12.6 | 15.6 | 5.6 |  | CCCCCCCC/C=C\CCCCCCCC(=O)N[C@H]1[C@@H](OCCCCCCCC)O[C@H](COS(=O)(=O)O)[C@@H](O)[C@@H]1O
4.6 | 4.8 | 1.3 | 10 | CCCCCCCC/C=C\CCCCCCCCO[C@H]1O[C@H](CO)[C@@H](O)[C@H](O)[C@H]1NC(C)=O
